Data set [1] in a line: Prodrug activation in DMSO/PBS mixture assessed as formation of methotrexate at 50 uM after <3 hrs in presence of 0.5 mM H2O2 by RP-UPLC-MS method. A digest of the protocol:
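50 µM prodrug in 30% DMSO/PBS pH 7.4 at 37 °C with diclofenac internal standard. Started with H2O2 at 0.5 mM final. Sampled 5 min to 4 h (some compounds to 48 h). RP-UPLC-UV at 306 nm. No-H2O2 control run in parallel. Triplicate.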

Data set [2] in a line: Prodrug activation in DMSO/PBS mixture assessed as formation of methotrexate at 100 uM after 24 hrs in presence of 0.25 to 10 mM H2O2 by RP-UPLC-MS method. A digest of the protocol:
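Prodrug from 1 mM DMSO stock in PBS pH 7.4 with diclofenac internal standard. Started with H2O2 solutions of 10, 5, 1, 0.5 or 0.25 mM (stock concentrations). Incubated at 37 °C and sampled 5 min to 24 h (48 h for some). RP-UPLC-UV at 306 nm. PBS-only control run. Triplicate.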

Data set [3] is described as follows: Kinetic solubility of the compound in DMSO/PBS mixture after 20 hrs by RP-UPLC-UV method. It is filed as physicochemical. The following applies: read-out: Kinetic_solubility. In a few lines: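 100 µM compound in 1% DMSO/PBS pH 7.4, shaken 20 h at 37 °C. Centrifuged to remove insoluble material; supernatant quantified by RP-UPLC-UV at 306 nm. Triplicate.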

Data set [4] can be described thus: Half life in PBS/DMSO mixture at pH 7.4 by RP-UPLC-UV method. It counts as physicochemical.
The nature of data set [5]: Half life in SGF by RP-UPLC-UV method. It counts as physicochemical. In a few lines:
(§1)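 SGF or SIF (SIF adjusted to pH 7.5) dosed from a 10 mM DMSO stock. Incubated at 37 °C and sampled at 0, 1, 2, 4 and 24 h. Run in triplicate.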

Data set [6] can be described thus: Half life in SIF by RP-UPLC-UV method. It counts as physicochemical. In a few lines: as §1
Data set [7] can be described thus: Half life in human plasma at 20 uM by RP-UPLC-UV method. It is filed as ADME, cell-free. A digest of the protocol:
(§2)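 Reconstituted lyophilized human or mouse plasma mixed about 1:1 with PBS and pre-warmed to 37 °C. Compound added to 20 µM final. […] Procaine (human) and diltiazem (mouse) as controls.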

Data set [8] in a line: Half life in mouse plasma at 20 uM by RP-UPLC-UV method. It is filed as ADME, cell-free. A digest of the protocol:
as §2

Data set [9] is described as follows: Intrinsic clearance in human liver microsomes at 10 uM after 5 to 60 mins by RP-UPLC-UV method. It is filed as ADME, microsome. The conditions noted are these: read-out: CLH. In a few lines: (§3)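 Pooled male liver microsomes (human, or CD-1 mouse) in PBS at 37 °C with 10 µM compound. Reaction started with NADPH. Aliquots taken 0–60 min (mouse also 120 and 240 min) and quenched with cold MeCN/diclofenac. Read by RP-UPLC-UV, ln[C] vs time, first order. No-NADPH control run; verapamil (human) or diphenhydramine (mouse) as reference.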
(Liver microsomes are vesicles of endoplasmic reticulum, rich in cytochrome P450 enzymes.)

Data set [10] in a line: Intrinsic clearance in CD1 mouse liver microsomes at 10 uM after 5 to 240 mins by RP-UPLC-UV method. The following applies: read-out: CLH. It is filed as ADME, microsome. In a few lines:
as §3

Data set [11] can be described thus: Chemical stability in PBS/DMSO mixture at pH 7.4 after 24 hrs by RP-UPLC-UV method. The conditions noted are these: read-out: Stability. It counts as physicochemical.
Data set [12] is described as follows: Metabolic stability in human plasma at 20 uM after 24 hrs by RP-UPLC-UV method. It counts as ADME, cell-free. The following applies: read-out: Stability. In a few lines: as §2
Data set [13] is described as follows: Metabolic stability in mouse plasma at 20 uM after 8 hrs by RP-UPLC-UV method. The conditions noted are these: read-out: Stability. It counts as ADME, cell-free. In a few lines: as §2
Data set [14] has as its system NCI-H460. Nature of the data set: Cytotoxicity against human NCI-H460 cells assessed as decrease in cell viability after 48 hrs by MTS assay. It counts as functional, cell-based. In a few lines:
(§4)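 MCF-7 (DMEM) or NCI-H460 (RPMI), 10% FBS, seeded at 10^4 or 7×10^3 cells/well respectively and attached for 24 h. Exposed to serial compound concentrations for 48 h, then MTS read at 490 nm. DMSO ≤0.4% matched controls. Triplicate. IC50 by non-linear regression.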
In general terms: Tetrazolium assays rely on reduction of a dye to a coloured formazan, in cell work by metabolically active cells.

Data set [15] has as its system MCF7. Nature of the data set: Cytotoxicity against human MCF7 cells assessed as decrease in cell viability after 48 hrs by MTS assay. It counts as functional, cell-based. In a few lines: as §4
In data set [16] the test system is NCI-H460. Nature of the data set: Cytotoxicity against human NCI-H460 cells assessed as decrease in cell viability preincubated with H2O2 for 24 hrs followed by cell addition measured after 48 hrs by MTS assay. It is filed as functional, cell-based. A digest of the protocol:
(§5)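 Compound pre-activated at 125 µM with 1.25 mM H2O2 in DMSO:PBS 1:1, 24 h at 21 °C. Then added to MCF-7 or NCI-H460 cells (24 h attached) for 48 h. Final H2O2 <10 µM. MTS read at 490 nm. Triplicate. IC50 by non-linear regression.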

Data set [17] deals with MCF7. The experiment in a line: Cytotoxicity against human MCF7 cells assessed as decrease in cell viability preincubated with H2O2 for 24 hrs followed by cell addition measured after 48 hrs by MTS assay. It is filed as functional, cell-based. A digest of the protocol:
as §5

The test system of data set [18] is Mus musculus. Nature of the data set: Antiarthritic activity in collagen-induced DBA/1J mouse arthritis model assessed as decrease in incidence of arthritis at 9.7 mg/kg, ip administered daily for 2 weeks starting on day 27 post first immunization measured thrice per week during compound dosing relative to control. It is filed as functional, organism-based. In a few lines: (§6)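 Male DBA/1J mice (8–9 wk, n = 8/group). Arthritis induced by intradermal tail-base immunization with 100 µg chicken type-II collagen in CFA on day −1, with a 50 µg boost on day 21. Daily i.p. dosing in 2% DMSO/PBS for 14 days from day 27. Blinded scoring three times weekly, 0–15 per limb (max 60). Vehicle group as control. Mann-Whitney test.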

Data set [19] concerns Mus musculus. The experiment in a line: Antiarthritic activity in collagen-induced DBA/1J mouse arthritis model assessed as reduction of macroscopic score at 9.7 mg/kg, ip administered daily for 2 weeks starting on day 27 post first immunization measured thrice per week during compound dosing relative to control. It is filed as functional, organism-based. In a few lines:
as §6

Data set [20] concerns Mus musculus. The experiment in a line: Toxicity in collagen-induced DBA/1J mouse arthritis model assessed as decrease in body weight at 9.7 mg/kg, ip administered daily for 2 weeks starting on day 27 post first immunization measured thrice per week during compound dosing. It counts as organism-based. The conditions noted are these: in vivo, 336 h. In a few lines: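 CIA in male DBA/1J mice (8–9 wk, n = 8/group) from chicken type-II collagen/CFA immunization (day −1, boost day 21). Daily i.p. dosing in 2% DMSO/PBS for 14 days starting day 27. Body weight recorded three times weekly as a general-health indicator, compared with vehicle. Data are mean ± SEM.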

The values that follow come from ChEMBL document CHEMBL4043304, “Synthesis and Evaluation of Hydrogen Peroxide Sensitive Prodrugs of Methotrexate and Aminopterin for the Treatment of Rheumatoid Arthritis” (J Med Chem, 2018).

≈ marks a conversion by molar mass, not a printed value. Calls of active or inactive are those of the source. The calls are words filed in the database; no cut-off is given here. Where only a bound is given, the exact number is not on record here.

For orientation: half-life means how long it takes for the measured level to halve.

In the case of `CN(Cc1cnc2nc(N)nc(NC(=O)OCc3ccc(B(O)O)cc3)c2n1)c1ccc(C(=O)N[C@@H](CCC(=O)O)C(=O)O)cc1`, the Drug metabolism result in data set [1] and in data set [2] was “Metabolite detected” throughout. Further, the solubility kinetic at 20 h in data set [3] was 87 µM (≈ 55 µg/mL). The values for the half-life in data set [4], in [5] and in [6] were 238 h, 8 h and 239 h, respectively. For the same compound, the values for the half-life at 20 µM in data set [7] and in [8] were 70 h and 17 h, respectively. The microsomal CLint at 10 µM in data set [9] was determined as 2.2 µL/min/mg; in [10], 6.4 µL/min/mg. In addition, the remaining at 24 h in [11] was > 90%. Besides, the remaining at 24 h, 20 µM in data set [12] came out at 70%. In data set [13], the remaining at 8 h, 20 µM was 62%. The result in the data set on NCI-H460 [14] and in the data set with MCF7 [15] was inactive. Further, the outcome in the data set on NCI-H460 [16], with MCF7 [17], with Mus musculus [18] and in the data set on Mus musculus [19] was Active. Moreover, the Activity result in the data set on Mus musculus [20] was “Non-Toxic”.
